pKi: −log10 of the molar value.
Assays:
[1] = target: T1, Kappa-type opioid receptor (Cavia porcellus, UniProt P41144); assay: Binding affinity against Opioid receptor kappa 1 was measured in the guinea pig brain membranes using [3H]EK in the presence of 1 uM unlabeled DAMGO as radioligand; format: cell membranes, Membrane
How it was run: (§1)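 Guinea pig brain membranes, using a modified version of a published method. μ sites were labelled with [³H]DAMGO. κ sites were labelled with [³H]EK plus 1 μM unlabeled DAMGO. δ sites were labelled with [³H]DADLE plus 1 μM unlabeled DAMGO. Ki values were derived by displacement.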

Mu-type opioid receptor [2] = target: T2, Mu-type opioid receptor (Cavia porcellus, UniProt P97266); assay: Binding affinity against Opioid receptor mu 1 was measured in the guinea pig brain membranes using [3H]DAMGO as radioligand; format: cell membranes, Membrane; how it was run: as §1
[3] = target: Opioid receptors; mu & kappa (Homo sapiens) (UniProt P41145+P35372); assay: Ki ratio measured as the ke values of mu receptor/kappa receptor from guinea pig brain membranes.
[4] = target: Mu-type opioid receptor (Cavia porcellus) (UniProt P97266); assay: Maximal inhibition of compound was measured on guinea pig ileal longitudinal muscle (GPI) preparation at 1 uM concentration; format: functional, tissue-based; conditions: Muscle tissue
How it was run: (§2)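 Agonist activity at 1 μM on electrically stimulated guinea pig ileum and mouse vas deferens preparations. Maximal inhibition or stimulation was recorded, averaged over three determinations.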

[5] = target: Delta-type opioid receptor (Mus musculus) (UniProt P32300); assay: Maximal inhibition of compound was measured on Mouse vas deferens(MVD) preparation; format: functional; how it was run: as §2
[6] = target: Delta-type opioid receptor (Mus musculus) (UniProt P32300); assay: Binding affinity of compound was measured against Opioid receptor delta 1 in mouse vas deferens (MVD) smooth muscle preparation at 100 nM using DADLE as standard agonist
How it was run: (§3)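 Electrically stimulated guinea pig ileal longitudinal muscle was used for μ agonists (M, DAMGO) and κ agonists (EK, U50488H). Mouse vas deferens was used for δ agonists (DADLE, DPDPE). Antagonist at 100 nM unless specified, preincubated 15 min. Agonist concentration-response curves were run without and then with antagonist in the same tissue, giving IC50s. Ke = [antagonist]/(IC50 ratio − 1).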

[7] = Compound was tested for antagonist activity against Opioid receptor delta 1 in mouse vas deferens (MVD) smooth muscle preparation at 100 nM using DADLE as agonist; format: functional; how it was run: as §3
[8] = target: Mu-type opioid receptor (Cavia porcellus) (UniProt P97266); assay: Binding affinity of compound was measured against Opioid receptor mu 1 on electrically stimulated guinea pig ileal longitudinal muscle myenteric plexus (GPI)at 100 nM preparation using M as agonist; how it was run: as §3
[9] = target: Kappa-type opioid receptor (Cavia porcellus) (UniProt P41144); assay: Binding affinity of compound was measured against Opioid receptor kappa 1 on electrically stimulated guinea pig ileal longitudinal muscle myenteric plexus (GPI) at 100 nM preparation using EK as agonist; how it was run: as §3
[10] = tested on: Kappa-type opioid receptor; assay: Compound was tested for antagonist activity against kappa opioid receptor on electrically stimulated guinea pig ileal longitudinal muscle myenteric plexus (GPI) at 100 nM using EK as agonist ligand.; format: functional; how it was run: as §3
[11] = target: Mu-type opioid receptor (Homo sapiens) (UniProt P35372); assay: Compound was tested for antagonist activity against mu opioid receptor on electrically stimulated guinea pig ileal longitudinal muscle myenteric plexus (GPI) at 100 nM using M as agonist ligand. IC50; format: functional; how it was run: as §3
[12] = target: Mu-type opioid receptor (Homo sapiens) (UniProt P35372); assay: Compound was tested for antagonist activity against mu opioid receptor on electrically stimulated guinea pig ileal longitudinal muscle myenteric plexus (GPI) at 100 nM using M as agonist ligand.; format: functional; how it was run: as §3
Mu-type opioid receptor [13] = target: T2, Mu-type opioid receptor; assay: (§4) Binding affinity of compound was measured against Opioid receptor mu 1 on electrically stimulated guinea pig ileal longitudinal muscle myenteric plexus (GPI)at 100 nM preparation using DAMGO as agonist; how it was run: as §3
[14] = target: Delta-type opioid receptor (Mus musculus) (UniProt P32300); assay: Binding affinity of compound was measured against Opioid receptor delta 1 in mouse vas deferens (MVD) smooth muscle preparation at 100 nM using DPDPE as standard agonist; how it was run: as §3
[15] = target: T1, Kappa-type opioid receptor; assay: (§5) Binding affinity of compound was measured against Opioid receptor kappa 1 on electrically stimulated guinea pig ileal longitudinal muscle myenteric plexus (GPI) at 100 nM preparation using U-50,488H as agonist; how it was run: as §3
[16] = target: Mu-type opioid receptor (Cavia porcellus) (UniProt P97266); assay: as §4; how it was run: as §3
[17] = target: Kappa-type opioid receptor (Cavia porcellus) (UniProt P41144); assay: as §5; how it was run: as §3
Mus musculus [18] = assay: compound was tested for antagonism of the antinociceptive effect of EK opioid agonist, sc in mice in an acetic acid writhing assay in a treated group(icv with 100 nmol of 2.HCl in 5 microL of saline); format: functional
How it was run: (§6)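 Mouse acetic acid writhing assay. Antagonist was given icv at 100 nmol in 5 μL saline, timed so its 60-min peak effect fell at the centre of the observation period. Agonists (M, EK, U50488H) were given sc at four dose levels to control and treated mice. ED50 ratio = treated ED50 / control ED50.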

Mus musculus [19] = assay: Compound was tested for antagonism of the antinociceptive effect of EK opioid agonist, sc in mice in an acetic acid writhing assay in a control group; format: functional; how it was run: as §6
Mus musculus [20] = assay: Compound was tested for antagonism of the antinociceptive effect of M opioid agonist, sc in mice in an acetic acid writhing assay in a control group; format: functional; how it was run: as §6
Mus musculus [21] = assay: Compound was tested for antagonism of the antinociceptive effect of M opioid agonist, sc in mice in an acetic acid writhing assay in a treated group(icv with 100 nmol of 2.HCl in 5 microL of saline); format: functional; how it was run: as §6
Mus musculus [22] = assay: Compound was tested for antagonism of the antinociceptive effect of U-50, 488H opioid agonist, sc in mice in an acetic acid writhing assay in a control group; format: functional; how it was run: as §6
Mus musculus [23] = assay: Compound was tested for antagonism of the antinociceptive effect of U-50, 488H opioid agonist, sc in mice in an acetic acid writhing assay in a treated group(icv with 100 nmol of 2.HCl in 5 microL of saline); format: functional; how it was run: as §6
[24] = target: Kappa-type opioid receptor (Homo sapiens) (UniProt P41145); assay: Compound was tested for antagonist activity against kappa opioid receptor on electrically stimulated guinea pig ileal longitudinal muscle myenteric plexus (GPI) at 100 nM using U-50,488H as agonist ligand.; format: functional; how it was run: as §3
[25] = target: Mu-type opioid receptor (Homo sapiens) (UniProt P35372); assay: Compound was tested for antagonist activity against mu opioid receptor on electrically stimulated guinea pig ileal longitudinal muscle myenteric plexus (GPI) at 100 nM using DAMGO as agonist ligand.; format: functional; how it was run: as §3

Sequence of Delta-type opioid receptor (Mus musculus) (P32300 whole entry): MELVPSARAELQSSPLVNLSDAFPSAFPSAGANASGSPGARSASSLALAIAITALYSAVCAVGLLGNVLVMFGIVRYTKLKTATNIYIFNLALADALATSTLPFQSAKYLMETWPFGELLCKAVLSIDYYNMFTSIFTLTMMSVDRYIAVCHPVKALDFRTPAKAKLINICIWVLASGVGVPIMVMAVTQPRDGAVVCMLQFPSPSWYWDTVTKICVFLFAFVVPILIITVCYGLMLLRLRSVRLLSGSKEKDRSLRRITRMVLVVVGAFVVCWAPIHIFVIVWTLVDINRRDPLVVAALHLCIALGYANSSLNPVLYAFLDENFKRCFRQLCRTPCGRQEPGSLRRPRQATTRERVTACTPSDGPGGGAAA
Sequence of Mu-type opioid receptor (Homo sapiens) (P35372 whole entry): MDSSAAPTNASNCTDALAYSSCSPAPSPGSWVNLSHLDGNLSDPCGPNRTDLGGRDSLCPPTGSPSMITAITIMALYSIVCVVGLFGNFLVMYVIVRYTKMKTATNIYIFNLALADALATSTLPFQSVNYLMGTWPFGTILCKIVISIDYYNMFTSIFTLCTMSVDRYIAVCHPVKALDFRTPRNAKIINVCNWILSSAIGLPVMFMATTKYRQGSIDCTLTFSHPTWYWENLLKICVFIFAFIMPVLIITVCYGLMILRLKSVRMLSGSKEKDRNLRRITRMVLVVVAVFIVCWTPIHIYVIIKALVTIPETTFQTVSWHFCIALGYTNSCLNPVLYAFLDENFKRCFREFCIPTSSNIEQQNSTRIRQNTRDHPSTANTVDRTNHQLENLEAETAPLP
T2 sequence (P97266 whole entry): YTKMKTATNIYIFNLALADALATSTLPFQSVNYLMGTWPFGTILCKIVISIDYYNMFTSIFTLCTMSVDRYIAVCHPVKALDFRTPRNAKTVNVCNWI
Sequence of Mu-type opioid receptor (Cavia porcellus) (P97266 whole entry): as above
Sequence of Kappa-type opioid receptor (Cavia porcellus) (P41144 whole entry): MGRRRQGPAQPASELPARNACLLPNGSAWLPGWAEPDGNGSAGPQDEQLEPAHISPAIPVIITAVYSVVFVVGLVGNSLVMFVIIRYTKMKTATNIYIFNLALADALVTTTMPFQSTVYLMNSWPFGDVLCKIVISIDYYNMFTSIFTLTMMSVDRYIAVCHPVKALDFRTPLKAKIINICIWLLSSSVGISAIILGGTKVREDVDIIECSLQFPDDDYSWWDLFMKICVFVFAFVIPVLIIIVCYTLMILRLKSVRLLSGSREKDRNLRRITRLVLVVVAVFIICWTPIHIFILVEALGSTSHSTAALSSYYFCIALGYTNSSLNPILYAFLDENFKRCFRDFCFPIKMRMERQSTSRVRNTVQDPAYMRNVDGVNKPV
T1 sequence (P41144 whole entry): as above
Sequence of Opioid receptors; mu & kappa (Homo sapiens) (P35372 whole entry, looked up): as the sequence (P35372 whole entry) above
Sequence of Opioid receptors; mu & kappa (Homo sapiens) (P41145 whole entry, looked up): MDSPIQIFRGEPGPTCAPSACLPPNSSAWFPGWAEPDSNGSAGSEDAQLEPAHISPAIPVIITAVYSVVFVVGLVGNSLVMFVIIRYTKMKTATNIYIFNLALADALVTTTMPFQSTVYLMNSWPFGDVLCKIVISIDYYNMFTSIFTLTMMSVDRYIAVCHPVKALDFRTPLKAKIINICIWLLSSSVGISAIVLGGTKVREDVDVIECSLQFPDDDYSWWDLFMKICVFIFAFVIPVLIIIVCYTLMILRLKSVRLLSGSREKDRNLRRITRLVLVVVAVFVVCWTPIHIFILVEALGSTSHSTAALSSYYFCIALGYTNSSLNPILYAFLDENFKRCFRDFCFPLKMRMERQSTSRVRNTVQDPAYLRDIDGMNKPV
Sequence of Kappa-type opioid receptor (Homo sapiens) (P41145 whole entry): as the sequence (P41145 whole entry, looked up) above

| Compound | pKi [1] | pKi (Mu-type opioid receptor [2]) | Ratio [3] | Activity [4] | Activity [5] | Ke [6] [nM] | Ratio [7] | Ke [8] [nM] | Ke [9] [nM] | Ratio [10] | Ratio [11] | pKi (Mu-type opioid receptor [13]) | pKi [15] | Ke [16] [nM] | Ke [17] [nM] | further results |
| --- | --- | --- | --- | --- | --- | --- | --- | --- | --- | --- | --- | --- | --- | --- | --- | --- |
| Cn1c2c(c3c1[C@@H]1Oc4c(O)ccc5c4[C@@]14CCN(CC1CC1)[C@H](C5)[C@]4(O)C3)C[C@@]1(O)[C@H]3Cc4ccc(O)c5c4[C@@]1(CCN3CC1CC1)[C@H]2O5 [BINALTORPHIMINE] | 9.39 | 7.74 | 44 |  |  |  |  |  |  |  |  |  |  |  |  |  |
| Oc1ccc2c3c1O[C@H]1C(SSC4=CC[C@@]5(O)[C@H]6Cc7ccc(O)c8c7[C@@]5(CCN6CC5CC5)[C@H]4O8)=CC[C@@]4(O)[C@@H](C2)N(CC2CC2)CC[C@]314 |  |  |  | 40 | 15 | 13.2 | 8.6 | 2.2 | 3.5 | 9.7 | 14.6 |  |  |  |  |  |
| O=C1C(=Cc2ccccc2)C[C@@]2(O)[C@H]3Cc4ccc(O)c5c4[C@@]2(CCN3CC2CC2)[C@H]1O5 |  |  |  | -8 | -35 | 2.9 | 35 | 8.3 | 100 | 2 | 13.1 |  |  |  |  |  |
| Oc1ccc2c3c1O[C@H]1C4=C(C[C@@]5(O)[C@@H](C2)N(CC2CC2)CC[C@]315)C(c1ccccc1)C1=C(O4)[C@@H]2Oc3c(O)ccc4c3[C@@]23CCN(CC2CC2)[C@H](C4)[C@]3(O)C1 | 8.00 | 7.54 | 11 | -24 | 9 | 36 | 3.8 | 39 | 2.6 | 39 |  |  |  |  |  | Ratio [12]: 3.6 |
| Oc1ccc2c3c1O[C@H]1c4sc5c(c4C[C@@]4(O)[C@@H](C2)N(CC2CC2)CC[C@]314)C[C@@]1(O)[C@H]2Cc3ccc(O)c4c3[C@@]1(CCN2CC1CC1)[C@H]5O4 |  |  |  | -17 | -26 | 33 | 4 | 41 | 2.6 | 39 | 3.5 | 6.72 | 8.85 | > 103 | 3.1 | Ke [14]: > 556 nM; ED50 (Mus musculus [18]): 0.13 mg/kg; ED50 (Mus musculus [19]): 0.038 mg/kg; ED50 (Mus musculus [20]): 0.91 mg/kg; ED50 (Mus musculus [21]): 5.4 mg/kg; ED50 (Mus musculus [22]): 1.5 mg/kg; ED50 (Mus musculus [23]): 11.2 mg/kg; Ratio [24]: 33; Ratio [25]: 1.9 |
| Oc1ccc2c3c1O[C@H]1c4[nH]c5c(c4C[C@@]4(O)[C@@H](C2)N(CC2CC2)CC[C@]314)C[C@@]1(O)[C@H]2Cc3ccc(O)c4c3[C@@]1(CCN2CC1CC1)[C@H]5O4 [NORBINALTORPHIMINE] |  |  |  | 14 | 16 | 10.6 |  | 14 | 0.55 |  |  | 7.33 | 9.59 | 22 | 0.21 |  |
